# From PubChem
# The list is not random: actives were taken first. Their share in the collection is about 2.7%.
# TCR-CD3 inh = inhibitors of human TCR-CD3 interaction, primary screen, biochemical, fluorescence, TAMRA-labeled TCR probe. inhibition, % at 9.4 µM. actives 0.37% (n = 360,000). AID 651800, 2012. T-cell receptor (TCR); in the data active = inhibition above about 19%;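 also: recombinant mutant TCR 2C K166C tagged with TAMRA read by polarization; 0% = receptor in buffer alone and 100% = receptor with positive control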
# SIAE primary = human SIAE inhibitors, primary screen, biochemical, fluorescence polarization, FP-Rh probe, 1536-well HTS. Sialate O-acetylesterase (Homo sapiens), Q9HAT2. SIAE FP-Rh probe binding. inhibition, % at 9.66 µM. actives 0.69% (n = 370,000). AID 1053197, 2014;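 active = inhibition above a cutoff: mean of compounds within the control limits plus 3 SD of those, cut at about 17% in these data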;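 also: 0% = plate median of compound wells and 100% = probe without SIAE protein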
# ABHD4 inh = ABHD4 inhibitors, primary screen, biochemical, fluorescence polarization, mouse. actives 0.54% (n = 370,000). inhibition, % at 8.92 µM. (Lyso)-N-acylphosphatidylethanolamine lipase (Mus musculus), Q8VD66. purified mABHD4, FP-Rh probe fluorescence polarization;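 active = inhibition exceeding the mean over every tested compound plus 3 SD, cut at about 30% in these data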;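 also: 0% = plate median of compound wells and 100% = S159A mutant with DMSO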
# Target sequence (Q8VD66 whole entry, looked up): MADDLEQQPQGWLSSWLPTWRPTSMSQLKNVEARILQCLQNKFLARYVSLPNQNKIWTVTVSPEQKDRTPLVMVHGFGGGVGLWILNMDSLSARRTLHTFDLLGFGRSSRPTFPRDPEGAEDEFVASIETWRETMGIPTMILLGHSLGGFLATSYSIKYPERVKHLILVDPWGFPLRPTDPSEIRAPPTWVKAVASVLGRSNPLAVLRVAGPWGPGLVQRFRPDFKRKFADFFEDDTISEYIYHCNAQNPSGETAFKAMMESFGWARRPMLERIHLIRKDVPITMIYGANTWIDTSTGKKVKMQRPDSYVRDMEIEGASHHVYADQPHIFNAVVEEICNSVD
#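 system = mouse ABHD4 enzyme, wild type | medium = HEPES pH 7.0, NaCl, Pluronic buffer | also added = FP-Rh probe | incubation = Enzyme–compound pre-incubation 45 min, then probe 60 min, both 25 °C | technique = fluorescence polarization, excitation 525 nm, emission 598 nm, BODIPY TMR filters | controls = S159A mutant high control, sample median low control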
# HTRA1 inhibitor = HTRA1 serine protease inhibitors, primary screen, biochemical, fluorescence polarization, HTS; inhibition, % at 5.96 µM; actives 0.5% (n = 340,000); Q92743; AID 504803, 2011; recombinant HTRA1, FP-rhodamine activity-based probe; in the data active = inhibition above about 36%;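 also: 0% = enzyme with DMSO and 100% = wells lacking enzyme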
# PRMT1 inh = PRMT1 methyltransferase inhibitors, primary screen, biochemical, fluorescence polarization; recombinant PRMT1, activity-based probe fluorescence polarization; Protein arginine N-methyltransferase 1 (Homo sapiens), Q99873; actives 1.3% (n = 370,000); inhibition, % at 2.79 µM; AID 652257, 2013;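 active = inhibition above about 21% made by adding two undisclosed values, limit read from the data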
# PRMT1 confirm = PRMT1 methyltransferase inhibitors, confirmation, biochemical, fluorescence polarization, triplicate | shares compounds with PRMT1 inh | inhibition, % at 2.79 µM | actives 42% (n = 3,300) | recombinant His-PRMT1, activity-based probe fluorescence polarization;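 active = mean inhibition across replicates above the hit cutoff derived for the earlier primary screen, cut at about 22% in these data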
# * = called active by the depositor; x = no result shown.
SMILES,TCR-CD3 inh,SIAE primary,ABHD4 inh,HTRA1 inhibitor,PRMT1 inh,PRMT1 confirm
S=c1[nH]nc(Nc2cccc3ccccc23)s1,4.7,-13.5,5.3,x,54.7*,42.4*
O=c1c2ccccc2sn1-c1cc(S(=O)(=O)N2CCOCC2)ccc1N1CCCC1,-13.0,6.1,15.5,-0.9,87.8*,79.6*
CCCOc1ccc(N2C(=O)CC(SCC(N)C(=O)OCC)C2=O)cc1 (stereo not given),-1.8,-3.4,7.0,-2.9,27.1*,23.4*
CCCCN=Cc1c(C)[nH]n(-c2ccccc2)c1=S,-0.1,6.7,3.6,6.3,26.1*,2.6
Brc1ccc(C2=CSC3=NCCN23)cc1,-2.0,-0.1,-2.2,-2.4,30.0*,12.3
C[C@@H]1COC(=O)[C@@H](CC(=O)OC(C)(C)C)C/C=C\C[C@H](CC(=O)N(CCO)Cc2ccccc2)C(=O)N1,0.3,1.3,3.2,-9.1,-2.4,x
Cc1ccc(-c2nc3cnccn3c2Nc2c(C)cccc2C)o1,5.0,0.9,4.3,-0.3,78.7*,11.3
Cc1ccc(NC(=O)c2ccc(Cl)c(N3C(=O)C=CC3=O)c2)cc1,1.6,-14.6,-19.7,-69.5,91.6*,88.8*
CCC(C)c1c(O)nc(SCC(=O)c2ccccc2)[nH]c1=O (stereo not given),-1.2,5.4,-3.0,4.5,52.2*,52.2*
CC(=O)c1ccccc1C(=O)N1CCCC(C(=O)c2ccc(C(F)(F)F)cc2)C1 (stereo not given),3.8,-6.8,0.1,-0.4,-0.1,x
O=C(CCN1Cc2ccccc2C1)c1ccc2c(c1)OCCO2,6.2,-13.9,1.9,-8.9,26.4*,22.2*
CCCCNC(=O)/C=C1\Sc2ccccc2NC1=O,-2.3,-0.2,-2.8,0.7,-0.4,x
CCCN(C(=O)c1cc(-c2ccco2)nc2ccccc12)c1c(N)n(Cc2ccccc2)c(=O)[nH]c1=O,5.1,0.5,-1.7,3.9,32.9*,6.2
CCCCN=C1NN=C(c2ccc3c(c2)OCCO3)CS1,7.3,-2.3,7.0,x,6.2,x
CN(C)S(=O)(=O)c1cccc(NC(=O)COC(=O)c2ccc3ccccc3n2)c1,2.6,-1.3,0.3,-0.5,-7.8,x
CCCCCCC(=O)N(O)C1CC(=O)N(c2ccc(Cl)cc2)C1=O (stereo not given),-3.9,8.7,-0.7,-23.5,50.9*,84.1*
Oc1oc(-c2ccccc2)nc1C=Nc1ccccc1,8.1,-0.2,6.9,0.1,-0.5,x
O=C(Cn1nnc(-c2ccccc2F)n1)Nc1ccc(Cl)c(Cl)c1,x,2.6,-2.4,x,-2.5,x
CCOC(=O)CC(=O)CSCC(=O)Nc1ccc(C)cc1,0.9,-6.7,-4.2,5.2,39.5*,31.8*
CCN(C(=O)COC(=O)/C=C/c1ccc(OC)c(OC)c1)c1c(N)n(Cc2ccccc2)c(=O)[nH]c1=O,-9.7,1.0,-4.6,5.5,4.7,x
CNc1ccc2ncc(-c3cccc(C(=O)N(C)C)c3)n2n1,-9.1,0.0,-1.6,x,5.2,x
CC1(C)CC(=O)C=C(c2ccc(-c3cnn(Cc4ccccc4)c3)cc2)C1=O,-5.5,3.0,-3.5,-23.0,0.8,x
COc1ccccc1NC(=O)N(C)C[C@H]1Oc2ncc(C#CCN(C)C)cc2C(=O)N([C@H](C)CO)C[C@H]1C,x,x,x,1.7,x,x
Cc1ccc(NC2CC(=O)N(c3ccc(N4CCCCC4)cc3)C2=O)cc1 (stereo not given),-8.2,7.6,5.3,18.1,3.6,x
C[C@@H](O[Si](c1ccccc1)(c1ccccc1)C(C)(C)C)[C@@H]1NC(=O)[C@@H]2C[C@]3(Br)c4ccccc4N(S(=O)(=O)c4ccccc4)[C@@H]3N2C1=O,x,-5.4,3.8,x,-1.8,x
SMILES,TCR-CD3 inh,SIAE primary,ABHD4 inh,HTRA1 inhibitor,PRMT1 inh,PRMT1 confirm
CCNc1nc(SCC(N)=O)nc2sc3c(c12)CCN(C)C3,7.2,1.9,6.4,7.1,60.5*,16.1
O=C(Cc1ccc(Cl)cc1Cl)NCc1cccnc1,-0.7,-7.0,1.9,6.7,0.2,x
O=C(c1ccc([N+](=O)[O-])s1)N1CCN(c2ccc(C(F)(F)F)cn2)CC1,2.3,6.9,-4.2,3.0,1.4,x
Oc1ccccc1OCc1nc2ccccc2s1,1.6,8.2,-5.3,0.0,28.3*,10.5
CCN1CCN(C(=S)c2ccc(OC)cc2)CC1,-1.5,5.3,2.5,-0.1,48.3*,36.6*
Clc1ccc(N=c2ssnc2Cl)cc1,-3.4,9.1,2.5,3.1,72.6*,92.6*
O=C1NCCCc2c1oc1ccc(O)cc21,-2.1,5.1,-5.4,-3.2,-2.9,x
Cn1ncc2c1NC(c1ccc(F)cc1)SCC2=O (stereo not given),2.4,0.7,0.8,-1.5,34.4*,55.4*
CN(C(=O)CN1CCCCCC1)c1c(N)n(Cc2ccccc2)c(=O)[nH]c1=O,-7.8,-3.0,-11.6,1.8,7.7,x
CSc1nc(N(CCO)CCO)c2sc3nc(-c4ccco4)c4c(c3c2n1)CCC4,10.4,11.1,-4.7,4.7,37.2*,38.7*
Cc1ccc(/C=C2/C(=O)ON=C2c2ccccc2)o1,-0.1,16.1,14.0,9.3,25.2*,33.1*
CC(=O)Nc1ccc(S(=O)(=O)NCC(=O)NNC(=O)COc2ccccc2Cl)cc1,2.1,-0.5,7.7,-4.4,25.2*,22.1*
O=C(CCN1CCc2ccccc2C(c2ccccc2)C1)c1ccc2c(c1)OCCO2 (stereo not given),1.0,7.6,4.0,-3.5,38.2*,20.4
C[C@H](CO)N1C[C@H](C)[C@H](CN(C)C(=O)Nc2cccc3ccccc23)Oc2ncc(Br)cc2C1=O,2.5,4.2,6.0,x,3.8,x
O=C(CSCc1cc(=O)n2ccsc2n1)Nc1ccc(F)cc1,5.7,2.5,3.5,1.6,0.9,x
CN1C=CC(=C[N+](=O)[O-])N(C)C1=O,4.1,-4.0,-2.0,x,-2.6,x
CC[n+]1c(/C=C2/C=C(C)CC(C)C2)sc2ccccc21 (stereo not given),-12.2,3.6,8.5,-1.7,27.6*,13.0
COc1ccc(C2c3sc(=O)[nH]c3SC3C(=O)N(c4ccccc4)C(=O)C32)cc1 (stereo not given),-1.1,-0.3,8.3,5.9,26.9*,1.4
CCC(=O)/C=C1/Sc2ccc(OC)cc2N1CCO,4.8,9.7,0.7,-0.6,-0.5,x
CCN(C(=O)COC(=O)/C=C/c1ccco1)c1c(N)n(Cc2ccccc2)c(=O)[nH]c1=O,2.2,-3.3,-4.2,-0.7,30.0*,-4.4
COc1cc(OC)c(C(=O)OCC(=O)N2CCOCC2)cc1OC,-6.5,-0.6,4.1,5.8,1.5,x
O=C(O)c1ccc(NNC(=S)Nc2cc(C(F)(F)F)ccc2Cl)cc1,1.5,-0.6,-8.3,1.2,26.6*,11.6
CCCc1cc(=O)oc2cc(OCC(=O)N3CCN(C(=O)C4COc5ccccc5O4)CC3)ccc12 (stereo not given),8.9,0.9,7.5,-10.2,3.8,x
COc1ccc(N2C(=O)CC(NC3CCCCNC3=O)C2=O)cc1 (stereo not given),5.1,3.8,1.6,3.2,27.9*,4.9
Cc1ccccc1NC(=O)CSC(N)=O,5.9,-1.6,-2.1,9.9,75.3*,89.6*
CCN1/C(=C/C(=O)c2ccco2)Sc2ccccc21,6.7,-3.9,18.3,0.4,44.7*,5.7
